Measured values taken from ChEMBL document CHEMBL2203259, “Antioxidant glucosylated caffeoylquinic acid derivatives in the invasive tropical soda apple, Solanum viarum” (J Nat Prod, 2012).
The source made the active and inactive calls. No cut-off for these calls is given here.

Tests used:
Assay type in all cases: functional
[1] = Antioxidant activity assessed as trolox equivalents of ABTS radical scavenging activity at 25 mins by TEAC assay
Outline: (§1)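 ABTS•+ scavenging run per an earlier published method. Standard curve built from six 1:2 serial dilutions of a 500 μg/mL stock solution. Activity expressed as Trolox equivalent antioxidant capacity (TEAC), read at 5 min intervals from 0 to 40 min after starting incubation with the radical. Seven technical replicates.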

[2] = Antioxidant activity assessed as trolox equivalents of ABTS radical scavenging activity at 20 mins by TEAC assay; outline: as §1
[3] = tested on: Radical scavenging activity; test: Antioxidant activity assessed as DPPH radical scavenging activity
[4] = Antioxidant activity assessed as trolox equivalents of ABTS radical scavenging activity at 40 mins by TEAC assay; outline: as §1
[5] = Antioxidant activity assessed as trolox equivalents of ABTS radical scavenging activity at 15 mins by TEAC assay; outline: as §1
[6] = Antioxidant activity assessed as trolox equivalents of ABTS radical scavenging activity at 5 mins by TEAC assay; outline: as §1
[7] = Antioxidant activity assessed as trolox equivalents of ABTS radical scavenging activity at 0 min by TEAC assay; outline: as §1
[8] = Antioxidant activity assessed as trolox equivalents of ABTS radical scavenging activity at 35 mins by TEAC assay; outline: as §1
[9] = Antioxidant activity assessed as trolox equivalents of ABTS radical scavenging activity at 10 mins by TEAC assay; outline: as §1
[10] = Antioxidant activity assessed as trolox equivalents of ABTS radical scavenging activity at 30 mins by TEAC assay; outline: as §1

Row | Compound | Activity [1] | Activity [2] | Activity [3] | Activity [4] | Activity [5] | Activity [6] | Activity [7] | Activity [8] | Activity [9] | Activity [10]
1 | O=C(/C=C/c1ccc(O[C@@H]2O[C@H](COC(=O)[C@]3(O)C[C@@H](O)[C@@H](O)[C@H](OC(=O)/C=C/c4ccc(O)c(O)c4)C3)[C@@H](O)[C@H](O)[C@H]2O)c(O)c1)O[C@@H]1C[C@](O)(C(=O)O)C[C@@H](O)[C@H]1O | 3.73 | 3.64 | Active | 3.89 | 3.18 | 2.71 | 1.51 | 3.81 | 3.01 | 3.71
2 | O=C(O)CC(=O)O[C@@H]1C[C@@](O)(C(=O)O)C[C@@H](OC(=O)/C=C/c2ccc(O[C@@H]3O[C@H](COC(=O)[C@]4(O)C[C@@H](O)[C@@H](O)[C@H](OC(=O)/C=C/c5ccc(O)c(O)c5)C4)[C@@H](O)[C@H](O)[C@H]3O)c(O)c2)[C@@H]1O | 2.49 | 2.26 | Active | 2.56 | 2.1 | 1.61 | -0.31 | 2.5 | 1.85 | 2.42
3 | O=C(/C=C/c1ccc(O)c(O)c1)O[C@@H]1C[C@](O)(C(=O)O)C[C@@H](O)[C@H]1O | 2.49 | 2.26 | Active | 2.56 | 2.1 | 1.61 | -0.31 | 2.5 | 1.85 | 2.42
